Test results as given in PMC4128068 (British Journal of Pharmacology, 2014).

Assays:
[1] = biological target: CFTR-like Cl− conductance (Mus musculus, UniProt P26361); assay type: cell-based
In short: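 Ruptured whole-cell patch clamp on cultured kidney DCT cells. CFTR current activated with forskolin (1–10 µM); once fully developed (3–4 min), test compound was perfused at rising concentrations (0.5, 1, 5, 10 µM). Holding potential −40 mV; eleven 400-ms steps from −100 to +100 mV in +20 mV increments. Current read 350 ms after pulse onset; mean ±SEM of six to eight cells.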

[2] = biological target: T1, volume-sensitive outwardly rectifying Cl− conductance (VSORC) (Mus musculus, UniProt Q80WG5); assay type: cell-based; conditions: CFTR-expressing cells
T1 sequence (Q80WG5 1-810): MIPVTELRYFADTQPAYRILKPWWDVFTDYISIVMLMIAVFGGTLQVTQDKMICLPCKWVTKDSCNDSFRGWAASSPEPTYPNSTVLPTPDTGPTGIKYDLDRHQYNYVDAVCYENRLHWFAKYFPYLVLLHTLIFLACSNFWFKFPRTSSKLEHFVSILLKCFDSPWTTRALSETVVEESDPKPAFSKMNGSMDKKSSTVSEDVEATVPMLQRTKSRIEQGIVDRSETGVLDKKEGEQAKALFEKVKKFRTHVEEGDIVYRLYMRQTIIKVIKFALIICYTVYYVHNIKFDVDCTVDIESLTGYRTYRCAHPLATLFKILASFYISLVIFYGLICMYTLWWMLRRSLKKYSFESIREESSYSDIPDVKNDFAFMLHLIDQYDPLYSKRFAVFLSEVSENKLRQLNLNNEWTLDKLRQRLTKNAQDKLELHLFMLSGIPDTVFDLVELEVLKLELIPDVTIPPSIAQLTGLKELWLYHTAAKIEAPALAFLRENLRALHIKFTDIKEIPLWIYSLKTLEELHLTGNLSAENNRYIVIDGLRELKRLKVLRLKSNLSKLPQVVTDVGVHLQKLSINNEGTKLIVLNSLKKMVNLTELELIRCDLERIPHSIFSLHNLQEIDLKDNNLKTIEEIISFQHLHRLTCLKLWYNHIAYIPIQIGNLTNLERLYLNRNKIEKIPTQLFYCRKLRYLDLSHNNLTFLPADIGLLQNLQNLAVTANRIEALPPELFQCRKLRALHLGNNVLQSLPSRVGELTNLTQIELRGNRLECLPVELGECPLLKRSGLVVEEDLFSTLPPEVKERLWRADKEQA
In short: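 Ruptured whole-cell patch clamp on kidney cells. Pipette: 140 mM NMDGCl, 10 HEPES pH 7.4, 5 EGTA, 5 MgATP. VSORC was activated by switching from a mannitol-containing NMDGCl bath (320–330 mOsm) to a mannitol-free one (285–290 mOsm). Test compound (0.5–10 µM) was perfused after 3–4 min. Cells were held at −40 mV with 400 ms steps from −100 to +100 mV. Slopes (−100 to −60 and +60 to +100 mV) were normalised to the hypotonic maximum; 5–6 cells.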

[3] = system: Ca2+-dependent Cl− conductance (CaCC); experiment: whole-cell patch-clamp, ionomycin-activated CaCC in CFTR-expressing kidney cells; assay type: cell-based, mouse
In short: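 Ruptured whole-cell patch clamp on kidney cells, with the NMDGCl pipette solution (5 EGTA, 5 MgATP, pH 7.4). CaCC was activated with 2 µM ionomycin, and test compound (1, 5, 10 µM) was perfused once current peaked. Cells were held at −40 mV with 400 ms steps from −100 to +120 mV. Slopes (+60 to +120 mV) were normalised to the uninhibited maximum; 5–6 cells. IC50 came from Hill fits.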

[4] = system: kidney PCT cells (CFTR-expressing); experiment: LIVE/DEAD cell viability/cytotoxicity assay; assay type: cell-based, mouse; conditions: 24 h
In short: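 Confluent mouse kidney PCT monolayers in 1% serum were exposed to the test compound (0.5–50 µM) for 24 h. Live cells were stained with calcein-AM (green) and dead cells with […] (red). Green and red pixels were quantified on three micrographs per well. Values were normalised to 100% live cells in controls, as means ±SEM of 3–6 experiments.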

[5] = system: kidney PCT cells (CFTR-expressing); experiment: MTT assay on CFTR-expressing cells; assay type: cell-based, mouse; conditions: 24 h
PS120 cells = experiment: MTT assay on non–CFTR-expressing cells; assay type: cell-based, hamster; conditions: 24 h
In short: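 PS120 cells in 1% serum were exposed to increasing test compound concentrations for 24 h. They were then incubated 1 h with 0.5 mg mL−1 MTT in phenol red-free DMEM:F12 with 5% serum at 37°C. Cells were lysed in 10% SDS/0.01 N HCl overnight and OD read at 562 nm. Values were normalised to vehicle, means (SEM) of eight experiments.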

[6] = system: shark 'CFTR-like' protein; conditions: 25 µM; oocyte expression system; ref Stahl et al., 2012; cited from earlier work
human CFTR = conditions: 20 µM; oocyte expression system; ref Stahl et al., 2012; cited from earlier work

Chain of CFTR-like Cl− conductance (P26361 whole entry, the tested form may be a part): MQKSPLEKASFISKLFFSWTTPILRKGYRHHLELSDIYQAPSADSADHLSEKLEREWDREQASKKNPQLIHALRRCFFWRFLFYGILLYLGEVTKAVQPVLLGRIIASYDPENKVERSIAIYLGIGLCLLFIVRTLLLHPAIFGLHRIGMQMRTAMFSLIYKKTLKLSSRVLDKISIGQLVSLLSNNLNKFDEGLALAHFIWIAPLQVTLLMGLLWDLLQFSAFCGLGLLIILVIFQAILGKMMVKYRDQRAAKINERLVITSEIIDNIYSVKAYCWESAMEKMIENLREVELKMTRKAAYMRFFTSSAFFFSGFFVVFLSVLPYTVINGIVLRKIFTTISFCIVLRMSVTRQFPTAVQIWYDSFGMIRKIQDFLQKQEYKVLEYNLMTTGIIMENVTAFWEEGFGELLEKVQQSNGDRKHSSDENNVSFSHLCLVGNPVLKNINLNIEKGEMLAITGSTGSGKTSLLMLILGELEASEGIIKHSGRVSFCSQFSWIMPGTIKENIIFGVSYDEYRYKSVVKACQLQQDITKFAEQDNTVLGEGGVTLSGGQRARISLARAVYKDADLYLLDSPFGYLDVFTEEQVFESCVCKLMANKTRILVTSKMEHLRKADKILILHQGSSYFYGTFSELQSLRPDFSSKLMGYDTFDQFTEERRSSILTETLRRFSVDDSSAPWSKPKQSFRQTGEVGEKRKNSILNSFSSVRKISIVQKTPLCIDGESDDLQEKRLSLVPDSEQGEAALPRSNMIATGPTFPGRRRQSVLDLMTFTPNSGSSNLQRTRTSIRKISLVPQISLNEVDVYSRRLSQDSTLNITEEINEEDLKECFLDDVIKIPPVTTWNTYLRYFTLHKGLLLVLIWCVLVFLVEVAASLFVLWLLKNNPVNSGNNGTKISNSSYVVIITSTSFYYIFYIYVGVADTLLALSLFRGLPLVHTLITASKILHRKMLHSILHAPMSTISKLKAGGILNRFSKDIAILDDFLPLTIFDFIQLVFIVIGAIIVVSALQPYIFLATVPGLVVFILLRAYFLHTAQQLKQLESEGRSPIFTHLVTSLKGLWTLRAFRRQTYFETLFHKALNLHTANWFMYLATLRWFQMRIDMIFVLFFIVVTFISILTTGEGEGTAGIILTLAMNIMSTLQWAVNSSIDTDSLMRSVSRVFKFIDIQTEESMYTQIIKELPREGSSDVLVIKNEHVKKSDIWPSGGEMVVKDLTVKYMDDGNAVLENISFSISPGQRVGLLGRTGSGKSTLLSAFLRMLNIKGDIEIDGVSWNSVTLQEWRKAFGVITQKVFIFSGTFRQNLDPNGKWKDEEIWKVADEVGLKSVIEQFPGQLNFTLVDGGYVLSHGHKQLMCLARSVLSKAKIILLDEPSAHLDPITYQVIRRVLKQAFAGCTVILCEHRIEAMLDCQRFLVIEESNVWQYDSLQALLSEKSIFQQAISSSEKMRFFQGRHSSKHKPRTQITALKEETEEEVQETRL

## O=C(O)c1ccc(C=C2SC(=S)N(c3cccc(C(F)(F)F)c3)C2=O)cc1 [CFTRinh-172, 3-[(3-trifluoromethyl)phenyl]-5-[(4-carboxyphenyl)methylene]-2-thioxo-4-thiazolidinone]
[1]; 5 µM
  inhibition of the CFTR conductance: full inhibition
[1]; forskolin-activated, tested 0.5, 1, 5, 10 µM
  concentration of maximal inhibition of the CFTR-like current: 5 µM
[2]; 10 µM, negative and positive potentials
  inhibition of VSORC: ~50%
[2]; read-out: IC50 towards VSORC-mediated Cl− currents, either at negative or positive potentials
  IC50: 12 µM
[2]; up to 1 µM
  effect on VSORC conductance: did not affect
[3]; 5 µM
  inhibition of the CaCC: no noticeable inhibition
[3]; up to 10 µM, ionomycin 2 µM
  effect on the CaCC: did not affect
[4]; 50 µM
  effect on cell viability (live/dead labelling): induced cell death
[4]; 1 to 20 µM
  effect on cell viability (live/dead labelling): no significant effect on cell viability
[5]; 20 µM and even 10 µM
  effect on cell viability (MTT): marked effect
[5]; 50 µM
  effect on cell viability (MTT): dramatic decrease of the cell viability
PS120 cells
  concentration decreasing cell viability (MTT): 5 µM
[6]
  inhibition of shark 'CFTR-like' protein: 10%
Human CFTR
  inhibition of human CFTR: ~50%

## O=C(O)c1cc([N+](=O)[O-])ccc1NCCCc1ccccc1 [NPPB, 5-nitro-2-(3-phenylpropylamino)-benzoic acid]
[2]; 100 µM, after CFTRinh-172
  inhibition of the remaining fraction of the VSORC current: completely inhibited
